Results reported in the RNAGym collection of RNA variant scans (doi:10.1126/science.aae0568).
Variants at the floor of the assay were thinned out.

B1: tRNA (parent)
chain: GUUCCGUUGGCGUAAUGGUAACGCGUCUCCCUCCUAAGGAGAAGACUGCGGGUUCGAGUCCCGUACGGAACG

Variants of: B1
Experiment: yeast fitness relative to wild type (ratio to wild type); higher = fitter; tRNA-Arg(CCU), competitive growth, 37 C, YPD
Procedure, shortened: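 Genotype frequency changes were the basis for Darwinian fitness relative to wild type. The frequencies came from 100-nucleotide paired-end sequencing of gene amplicons from the start population and each end population of pooled yeast strains with tRNA-Arg(CCU) gene variants at the native locus. Competition ran in YPD at 37°C for 24 hours in six replicates, genotypes needed ≥ 100 starting reads, and estimates < 0.5 were set to 0.5.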
In the case of GUUCCGUUGGUGUAAUGGUAACGCGUCUCCCUCCUAGGGAGAAGACUGCGGGUUCGAGUCCCGUACGGAACG [C11U A37G], the yeast fitness is reported as 0.896. With GUUCCGUUGGUGUAAUGGUAAGGCGUUUCCGUCCUAAGGAGAAGACUGCGGGUUCGAGUCCCGUACGGAACG [C11U C22G C27U C31G] the yeast fitness was ≤ 0.5. For GUUCCGUUGGUGUAAUGGUAACGCGUCUCCCUCCUAAGGAGAAGGCUGCGGGCUCGAGUCCCGUACGGAACG [C11U A45G U53C], the yeast fitness was 0.637. With GUUCCGUUGGUGUAAUGGUAACGCGUCUCCCUCCUACGGAGGUGACUGCGGGUUCGAGUCCAGUACGGAACG [C11U A37C A42G A43U C62A] the yeast fitness was ≤ 0.5. With GUUCCGUUGGUGUAAUGGUAACGCGUCUCCCUCCUAAGGAGAAGCCUGCGGCUUCGAGUCUCGUACGGAACG [C11U A45C G52C C61U] the yeast fitness was ≤ 0.5. With GUUCCGUUGGUGUAAUGGUAACGGGUCUCCCUACUAAGGAGGAGACUGCGGGUUCGAGUCCCGUACGGAACG [C11U C24G C33A A42G] the yeast fitness was ≤ 0.5. In the case of GUUCCGUUGGUGUAAUGGUAACGCGUCUCCUUCCUAAGCUGAAGACUGCGGGUUCGAGUCCCGUACGGAACG [C11U C31U G39C A40U], the yeast fitness is reported as 0.544. In the case of GUUCCGUUGGUGUAAUGGUAAGGCGUCUCCCUCGUAAGGAGAAGACUGCGGGUUCGAGUCCCGUACGGACCG [C11U C22G C34G A70C], the yeast fitness is reported as ≤ 0.5. For GUUCCGUUGGUGUAAUGGUAACGGGUCUCCCUACUAAGGCGAAGACUGCGGGUUCGAGUCCCGUAUGGAACG [C11U C24G C33A A40C C66U], the yeast fitness was 0.743. For GUUCCGUUGGUGUAAUGGUAAUGCGUCUCCCUCCUAAGGAGAAGACUGCGGGUCCCAAUCCCGUACGGAACG [C11U C22U U54C G56C G58A], the yeast fitness was ≤ 0.5. Variant GUUCCGUUGGUGUAAUGGUAACGCGUCUCACUCCUAAGGAGAAGACUGCGGGUUCGAGUCCCGUACGGAACG [C11U C30A] has a yeast fitness of 0.823. In the case of GUUCCGUUGGUGUAAUGGUAACGCGUCUCCCUCCUAAGGAGAAGUCUGCGGGUUCGAUUCCCGUACGGAACG [C11U A45U G58U], the yeast fitness is reported as 0.562. Variant GUUCCGUUGGUGUAAUGGUAACGCGUCUCCGUCCUAAGGAGAAGACUGCGGGUUCGAGUCCCGUACGGAUCG [C11U C31G A70U] has a yeast fitness of 0.598. For GUUCCGUUGGUGUAAUGGUAACGCGUCUCCCUCCUAAGGAGAAGUCUGCGGGUUCGAGUCGCGUCCGGAACG [C11U A45U C61G A65C], the yeast fitness was ≤ 0.5. With GUUCCGUUGGUGUAAUGGUAACGCGUCUUCCUCCUAAGGAGAAGACUGCGGGUUCGAGUCCCGUACGGAACG [C11U C29U] the yeast fitness was 0.738. With GUUCCGUUGGUGUAAUGGUAACGCGUCUGCCUCCUAAGGAGAAGACUGCGGGUUCGAGUCCCGUACGGAACG [C11U C29G] the yeast fitness was 0.687. With GUUCCGUUGGUGUAAUGGUAACGAGUCUCCCUCCUAAGGAGAAGACUGCGGGUUCGAGUCCCGUACGCAACG [C11U C24A G68C] the yeast fitness was ≤ 0.5. For GUUCCGUUGGUGUAAUGGUAACGCGUCUCCCUCCUAAGGAGAAGUCUGCGGGUUCGAGUCCCGUACGGAACG [C11U A45U], the yeast fitness was 0.951. GUUCCGUUGGUGUAAUGGUAACGCGUCUCCCUCCUAAGGAGAAGCCUGCGGGUUCGAGUCCCGUACGGAACG [C11U A45C] gave a yeast fitness of 0.836. In the case of GUUCCGUUGGUGUAAUGGUAACGUGUCUGCCUCCUAAAGCGAAGACUGCGGGUUCGAGUCCCGUACGGAACG [C11U C24U C29G G38A A40C], the yeast fitness is reported as ≤ 0.5. For GUUCCGUUGGUGUAAUGGUAACGCGUUUCCAUCCUAAGGAGGAGACUGGGAGUUCGAGUCCCGUACGCAACG [C11U C27U C31A A42G C49G G51A G68C], the yeast fitness was ≤ 0.5. GUUCCGUUGGUGUAAUGGUAACGCGUCUCCCUCCUAGGGAGAAGACUGCGAGUUCGAGUCCCGUACGGAACG [C11U A37G G51A] gave a yeast fitness of 0.568. For GUUCCGUUGGUGUAAUGGUAACGCGUCUGCCUUCUAAGGAGAAGACUGCGGGUUCGAGUUCCGUUCGGUACG [C11U C29G C33U C60U A65U A69U], the yeast fitness was ≤ 0.5. With GUUCCGUUGGUGUAAUGGUAAUGCGUCUCCCUCCUAAGGAGACGACUGUGGGUUGGAGUCUCGUACGGAACG [C11U C22U A43C C49U C55G C61U] the yeast fitness was ≤ 0.5. For GUUCCGUUGGUGUAAUGGUAAUGCGUCUCCCUCAUAAGGUGAAGACUGCGGGUUCGAGUCCCGUACGGAACG [C11U C22U C34A A40U], the yeast fitness was ≤ 0.5. With GUUCCGUUGGUGUAAUGGUAACGCGUCUACCUCCUUAGGAGAAGACUGCCGGUUGGAGUCGCGUACGGAACG [C11U C29A A36U G50C C55G C61G] the yeast fitness was 0.592. With GUUCCGUUGGUGUAAUGGUAAUGCGUCUCCCUCCUAAGGAGAAGACUGCGGGUUCGAGUCCCGUAUGGACCG [C11U C22U C66U A70C] the yeast fitness was ≤ 0.5. With GUUCCGUUGGUGUAAUGGUAACGCGUCUCGCUCCUAAGGCGAAGACUGCGGGUUCGAGUCUCGUACGGAACG [C11U C30G A40C C61U] the yeast fitness was ≤ 0.5. Work on GUUCCGUUGGUGUAAUGGUAACGCGUCUCCCUCCUAAGGAGGAGACUGCGGGUUCGAGUCCCGUACGGAACG [C11U A42G] yielded a yeast fitness of 0.917. In the case of GUUCCGUUGGUGUAAUGGUAACGCGUCUCCCUCCUAAGGAGCAGACUGCGGGUUCGAGUCCCGUACGGAACG [C11U A42C], the yeast fitness is reported as 0.91. For GUUCCGUUGGUGUAAUGGUAACGCGUCUCUCUCCUAAGGAGAAGACUGCGGGUUCGAGUCCCGUAAGGAACG [C11U C30U C66A], the yeast fitness was ≤ 0.5. Work on GUUCCGUUGGUGUAAUGGUAACGCGUCUCCCUCCUAGGGAGAAGACUACGGGUUCGAGUCCCGUACGGAACG [C11U A37G G48A] yielded a yeast fitness of 0.597. For GUUCCGUUGGUGUAAUGGUAACGCGUCUCCGUCCUAAGGAGAAGAGUGCGGAUUCGAGUCCCGUAUGGAACG [C11U C31G C46G G52A C66U], the yeast fitness was ≤ 0.5. GUUCCGUUGGUGUAAUGGUAACGCGUCUCCUUCCUAAGGCGAAGACUGCGGGUUCGAGUCCCGUACGGAACG [C11U C31U A40C] showed a yeast fitness of 0.697. Work on GUUCCGUUGGUGUAAUGGUAACGCGUCUCCCUCCUAAGGAGAAGGCUGCGGAUUCGAGUCCCGUACGGAACG [C11U A45G G52A] yielded a yeast fitness of 0.63. With GUUCCGUUGGUGUAAUGGUAACGCGUCUCCCUCCUAAGGAGAAGGCUGCGGCUUCGAGUCCCGUACGGAACG [C11U A45G G52C] the yeast fitness was ≤ 0.5. For GUUCCGUUGGUGUAAUGGUAACGCGUCUCCCUCCUAAGGGGAAGACGGCGGGUUCGAGUCCCGUACGGAACG [C11U A40G U47G], the yeast fitness was ≤ 0.5.
